Experiment [1] concerns BL-41. The experiment in a line: Induction of apoptosis in CD40-positive human BL41 cells assessed as decrease in mitochondrial membrane potential after 16 hrs by mean fluorescence intensity. Format: functional, cell-based. The essentials:
(§1)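 BL41 Burkitt lymphoma cells in RPMI 1640 with 10% FBS were seeded at 5×10^5 ml⁻¹ and exposed to inducers at 37 °C (16 h). Apoptosis was read by flow cytometry, either as loss of DiOC₆(3) uptake (Δψm) or as annexin V–FITC/PI co-staining. Specific apoptosis % = (treated − control)×100/(100 − control). Values are means of three independent experiments.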

The target of experiment [2] is T1, Tumor necrosis factor receptor superfamily member 5 (Homo sapiens, UniProt P25942). The experiment in a line: Inhibition of recombinant human CD40L:mouse CD8 tail binding to human CD40 by surface plasmon resonance method. The gist of the method: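 hCD40:mIg was captured on an anti-mouse Ig chip. A fixed amount of soluble hCD40L:CD8 was premixed with increasing ligand concentrations, and the mixtures were injected at 25 °C in HBS-EP, 30 µl min⁻¹, 5 min association and 5 min dissociation. Regeneration was 50 mM HCl. Inhibition of CD40L binding was taken from reference-subtracted sensorgrams.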

Experiment [3] has as its system BL-41. The experiment in a line: Induction of apoptosis in CD40-positive human BL41 cells assessed as level of CD40 expression by mean fluorescence intensity. It is filed as functional, cell-based.
The subject of experiment [4] is BL-41. The experiment in a line: Induction of apoptosis in CD40-positive human BL41 cells assessed as decrease in reduction in DiOC6 dye uptake after DAPI staining by epifluorescence microscopy. Format: functional, cell-based.
In experiment [5] the test system is BL-41. The experiment in a line: Induction of apoptosis in CD40-positive human BL41 cells assessed as detection of phosphatidylserine expression using annexin V-FITC and propidium iodine staining by flow cytometry. It is filed as functional, cell-based. The essentials:
as §1
On the technique in general: Flow cytometry measures light scatter and fluorescence of single cells or particles in a stream.

The test system of experiment [6] is BL-41. The experiment in a line: Induction of apoptosis in CD40-positive human BL41 cells assessed as reduction in DiOC6 dye uptake after DAPI staining.
Experiment [7] deals with T1, Tumor necrosis factor receptor superfamily member 5. The experiment in a line: Binding affinity to human CD40 by surface plasmon resonance method. The essentials:
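Biacore CM5 chip coated by amine coupling with anti-mouse Ig (~10,000 RU), which captured hCD40:mIg. Ligands were dissolved in water at 1 mM and diluted, then injected at several concentrations at 25 °C in HBS-EP (pH 7.4), 30 µl min⁻¹, 5 min association and 5 min dissociation. Regeneration was 50 mM HCl. Control-channel-subtracted sensorgrams were fitted to binding models.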

Results on 2 molecules are retold here after ChEMBL document CHEMBL1240299, “C3-symmetric peptide scaffolds are functional mimetics of trimeric CD40L” (Nat Chem Biol, 2005).

Active and inactive are the calls of the source. The calls are words filed in the database; no cut-off is given here.

T1 sequence (P25942 whole entry): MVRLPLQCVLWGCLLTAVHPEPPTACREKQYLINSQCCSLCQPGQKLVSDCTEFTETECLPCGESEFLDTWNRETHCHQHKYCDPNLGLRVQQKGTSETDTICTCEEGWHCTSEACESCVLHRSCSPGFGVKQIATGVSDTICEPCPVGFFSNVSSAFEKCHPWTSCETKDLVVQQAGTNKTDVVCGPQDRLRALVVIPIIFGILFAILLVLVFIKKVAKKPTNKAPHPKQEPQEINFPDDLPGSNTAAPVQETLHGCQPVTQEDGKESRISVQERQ

For the molecule `NCCCC[C@H](N)C(=O)NCC(=O)N[C@@H](Cc1ccc(O)cc1)C(=O)N[C@@H](Cc1ccc(O)cc1)C(=O)NCCCCCC(=O)NCCCC[C@@H]1CNC(=O)C[C@H](CCCCNC(=O)CCCCCNC(=O)[C@H](Cc2ccc(O)cc2)NC(=O)[C@H](Cc2ccc(O)cc2)NC(=O)CNC(=O)[C@@H](N)CCCCN)NC[C@H](CCCCNC(=O)CCCCCNC(=O)[C@H](Cc2ccc(O)cc2)NC(=O)[C@H](Cc2ccc(O)cc2)NC(=O)CNC(=O)[C@@H](N)CCCCN)NC(=O)C1`, the outcome with BL-41 [1], in the experiment on BL-41 [3], with BL-41 [4], in the experiment with BL-41 [5] and in the experiment with BL-41 [6] was Active. Further, in experiment [2], the concentration for half-maximal inhibition (IC50) worked out at 50 nM.
As for `NCCCC[C@H](N)C(=O)NCC(=O)N[C@@H](Cc1ccc(O)cc1)C(=O)N[C@@H](Cc1ccc(O)cc1)C(=O)NCCCCCC(=O)N[C@@H](CCCCNC(=O)CCCC[C@H]1SC[C@H]2NC(=O)N[C@H]21)C(=O)NCCCCCC(=O)NCCCC[C@@H]1CNC(=O)C[C@H](CCCCNC(=O)CCCCCNC(=O)[C@H](CCCCNC(=O)CCCC[C@H]2SC[C@H]3NC(=O)N[C@H]32)NC(=O)CCCCCNC(=O)[C@H](Cc2ccc(O)cc2)NC(=O)[C@H](Cc2ccc(O)cc2)NC(=O)CNC(=O)[C@@H](N)CCCCN)NC[C@H](CCCCNC(=O)CCCCCNC(=O)[C@H](CCCCNC(=O)CCCC[C@H]2SC[C@H]3NC(=O)N[C@H]32)NC(=O)CCCCCNC(=O)[C@H](Cc2ccc(O)cc2)NC(=O)[C@H](Cc2ccc(O)cc2)NC(=O)CNC(=O)[C@@H](N)CCCCN)NC(=O)C1`, the result in experiment [7] was Active.

As a reminder, the IC50 is the concentration at which inhibition is half-maximal.
